Bioassay records as filed in PubChem.
Sampled rows, rich in hits. Any-hit rate of the full collection: about 1.6%.
pCIP destab: lowers stability of the mouse p/CIP coactivator protein | Q05BA5 | F442A p/CIP-EGFP cells, EGFP fluorescence, 16 h | decrease of EGFP signal, % at 10 µM | actives 0.01% (n = 290,000) | AID 1984;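 active = EGFP signal decrease of at least 30% at 10 µM or well 3 SD below plate mean, unless failing retest; inactive = the rest, including hits failing retest or dose response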
SKN-1 block: blocks SKN-1 activity in C. elegans; C. elegans VP596 Pgst-4::GFP/RFP ratio, acrylamide-induced, 24 h; inhibition, % at 21.8 µM; actives 0.49% (n = 360,000);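 active = interference check ratio from 0.5 to 1.5 plus GFP to RFP signal ratio inhibition reaching or exceeding a fixed threshold, cut at about 30% in these data, passing the limit was not always enough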
MT1-MMP act inh: blocks activation of human MT1-MMP; AID 651647; GFP/RFP ratio change, % at 20 µM; P50281; actives 0.061% (n = 360,000); HT1080 RFP-PRO-GFP cells, GFP/RFP ratio fluorescence, overnight; percent of plate control window, DMSO zero;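 active = GFP/RFP ratio change of at least 30% with cell ATP level not reduced by more than half and red fluorescence within 50% of control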
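Assay system: HT1080 cells carrying an RFP-PRO-GFP reporter | Dosing: Single dose of 20 µM compound, 1% DMSO final | Incubation: Cells overnight before dosing, compound overnight, 37 °C, 5% CO2 | Evaluation: GFP/RFP fluorescence ratio | Control set: DMSO and RFP-L50D-GFP cell wells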
bovine MsrA act: activators of bovine methionine sulfoxide reductase A; activation, % at 10.6 µM; AID 602163; actives 0.3% (n = 360,000); purified bovine MsrA, absorbance read-out; in the data active = activation above about 7.5%;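 also: 0% = vehicle and 100% = reference activator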
MsrA inh: bovine MsrA inhibition. purified bovine MsrA, absorbance read-out. inhibition, % at 15.5 µM. actives 0.75% (n = 360,000). AID 651718;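 also: 0% = vehicle wells with enzyme and 100% = reference inhibitor wells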
MsrA inh confirm: bovine MsrA inhibition, confirmed; inhibition, % at 15.5 µM; purified bovine MsrA, absorbance read-out; AID 651822; shares compounds with MsrA inh; actives 41% (n = 2,300);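 also: coupled to thioredoxin reductase with NADPH and selenocystamine and DMSO as substrate; 0% = vehicle only and 100% = full effect of reference inhibitor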
* marks the source's active call; other numbers are inactive results; / = no result given. Rule as the data show it, unless noted: active = inhibition above about 4.5%; inactive = the rest.

SMILES	pCIP destab	SKN-1 block	MT1-MMP act inh	bovine MsrA act	MsrA inh	MsrA inh confirm
NC(=O)NN=C1CCC(O)CC1CC(=O)O (stereo not drawn)	/	/	/	/	-0.1	/
COc1ccc(/C=C\C(=O)c2c(O)ccc3c(C)cc(=O)oc23)cc1OC	-1.6	30.1	-8.6	-3.5	5.2*	4.3
O=[N+]([O-])c1cccc(/C=N/n2c(C3CCCCC3)n[nH]c2=S)c1	9.9	-6.8	3.8	-0.2	5.0*	12.6*
O=C(CN1CCCCCC1)Nc1ccccc1F	-4.0	-4.0	-0.8	-1.8	1.1	/
NC(=O)c1cc(S(=O)(=O)N2CCN(c3ccc([N+](=O)[O-])cc3)CC2)cs1	-15.7	-5.2	-3.6	-2.3	7.8*	4.8*
COC(=O)[C@]12C[C@H](CC(=O)NCCCCc3ccccc3)C(=O)N(CCC3=CCCCC3)C1=C[C@H](COCc1ccccc1)O[C@@H]2C	/	/	/	/	-0.2	/
Cc1cc(NC(=O)c2sc(Nc3ccc(F)cc3)nc2N)no1	-0.3	5.8	1.9	-4.7	0.7	/
O=C(NCC1CCN(C(=O)C(=O)c2cccs2)CC1)c1cccnc1	/	/	/	/	-0.1	/
CC(=O)Nc1ccc(SC[C@H](Cc2ccccc2)N2CC[C@@H](C(C)(C)C)CCC2=O)cc1	/	22.6	1.3	-3.8	0.7	/
O=C(C(=O)N1CCC(CNS(=O)(=O)c2ccc(C(F)(F)F)cc2)CC1)c1cc2ccccc2o1	/	/	/	/	1.9	/
Cc1cc(/C=C(\C#N)C(=O)Nc2ccccc2)c(C)n1-c1ccc(C(=O)O)cc1	-15.0	-7.3	-2.7	-6.2	1.5	/
COCCNC(=O)/C(C#N)=C/c1ccc(C(=O)O)cc1	9.6	-0.6	1.0	0.4	-0.7	/
COc1ccc(/C=C2/SC(=O)N(CCNC(=O)C3CCCN3C(=O)c3cccs3)C2=O)cc1 (stereo not drawn)	-21.7	1.2	0.4	-4.5	5.6*	4.1
CN(C)c1oc(-c2cccs2)nc1C#N	15.7	18.6	1.2	-5.6	4.9*	2.8
CCOC(=O)c1c(NC(=O)COC(=O)/C=C/c2ccco2)sc2c1CC(C)(C)NC2(C)C	/	-5.7	0.6	-2.8	8.7*	14.5*
COC(=O)C1=C(C)N(Cc2ccc(C(F)(F)F)cc2)C(=NCc2ccccc2C(F)(F)F)NC1c1ccccc1C(F)(F)F (stereo not drawn)	/	/	/	/	0.6	/
CS/C(Nc1cc(Cl)ccc1Cl)=C(/C#N)C(=O)c1ccco1	-14.0	26.3	1.4	-5.3	5.0*	2.6
Oc1ccc(/C=N/Nc2ncc(Br)cn2)c(O)c1	-5.3	-1.7	-11.0	-3.9	6.0*	5.2*
N/C(=N\N=C\c1ccc(O)cc1)c1nonc1N	9.9	3.0	1.3	-2.2	6.4*	3.7
COc1ccc(Nc2nc3ccc(C)cn3c(=O)c2/C=N/O)cc1	-8.0	16.8	-2.4	-1.2	5.0*	0.3
Cc1c(C(=O)O)cccc1-n1c(C)cc(/C=C(/C#N)C(=O)NCc2ccccc2)c1C	-16.9	-2.1	2.3	-3.2	3.8	/
CSc1nccc(N2CCN(c3ccc(F)cc3)CC2)n1	2.2	2.0	1.2	-1.1	0.2	/
COc1cc(/C=N/NC(=O)C(N)=O)cc(OC)c1O	-8.2	14.4	4.4	-9.0	4.8*	3.6
COC[C@@H](O)[C@H]1OCc2cc(OC)ccc2[C@@H]1/C=C/c1ccccc1	/	/	/	/	0.1	/
CN(C)/C(CN1CCN(C=O)CC1)=C1\N=C(c2ccccc2)OC1=O	-12.8	1.3	-6.0	-5.7	6.0*	5.3*
SMILES	pCIP destab	SKN-1 block	MT1-MMP act inh	bovine MsrA act	MsrA inh	MsrA inh confirm
COc1cc(OC)c(CN2CCCN(C)CC2)cc1Br	3.0	-3.7	4.3	-2.5	1.2	/
Cn1c(=O)oc2cc(S(=O)(=O)Nc3cccc(C(=O)O)c3)ccc21	-11.2	-3.4	1.8	-1.8	0.4	/
NS(=O)(=O)c1ccc(NC(=O)/C=C/c2cccs2)cc1	-9.1	-0.3	0.3	-10.6	8.2*	5.1*
C=CCNc1nc(N)c(C(=O)Nc2cc(C)on2)s1	-0.4	9.9	2.3	-6.2	6.2*	3.1
O=C(N/N=C/C(Cl)=C/c1ccccc1)c1cnccn1	-3.5	29.1	5.5	-6.3	9.6*	4.2
Cc1ccc(C(=O)N/N=C/c2ccc3c(c2)OCO3)o1	-9.1	4.6	1.9	-7.0	5.8*	5.7*
